Assay outcomes (PubChem)
SENP7 block – blocks the human protease SENP7; Q9BQF6; recombinant SENP7, Z-RLRGG-aminoluciferin luminescence, 40 min; inhibition, % at 5 µM; 330,000 compounds, 1.5% hits;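 active means inhibition above about 50% at the single test dose, limit read from the data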;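 further: plate controls were DMSO with enzyme for no effect and no enzyme buffer wells for full effect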
Target sequence (Q9BQF6 706-1050 limits assumed): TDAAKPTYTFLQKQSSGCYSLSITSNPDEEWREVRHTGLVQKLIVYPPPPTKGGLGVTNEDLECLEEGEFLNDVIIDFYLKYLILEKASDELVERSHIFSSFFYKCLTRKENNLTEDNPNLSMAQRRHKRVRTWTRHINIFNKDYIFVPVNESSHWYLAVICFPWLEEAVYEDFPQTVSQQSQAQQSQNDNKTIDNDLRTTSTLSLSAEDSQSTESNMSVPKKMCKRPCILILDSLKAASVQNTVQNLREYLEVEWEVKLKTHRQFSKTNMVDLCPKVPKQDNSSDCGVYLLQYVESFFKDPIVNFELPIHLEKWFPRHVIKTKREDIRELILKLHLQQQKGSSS
SENP8 block-1 – SENP8 (human) protease inhibition; Q96LD8; recombinant SENP8, Nedd8 substrate fluorescence; inhibition, % at 20 µM; 360,000 compounds, 0.64% hits; AID 602440; in the data active means inhibition mostly above about 40%, no sharp cut-off; inactive means mostly below about 27%
SENP1 FRET inh – blocks the human SENP1 SUMO protease catalytic domain; recombinant SENP1 catalytic domain, CyPet-SUMO1-YPet FRET cleavage; inhibition, % at 10 µM; 360,000 compounds, 0.21% hits;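 active means inhibition at least 30% at 10 µM, raw YFP signal under a set limit, fluorescence ratio 0.5 to 1.5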;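 further: 0% = enzyme with DMSO and 100% = no enzyme wells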
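Compound: 10 µM single point, 0.5% DMSO; Test system: hSENP1 catalytic domain, recombinant; Timing: 50 min reaction at room temperature; Technique: FRET, CFP and YFP emission; Control set: no-enzyme wells low, DMSO-plus-enzyme wells high control.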
SENP8 block-2 – inhibitors of human SENP8 protease; Q96LD8; purified SENP8, Z-RLRGG-aminoluciferin cleavage, luminescence; inhibition, % at 10 µM; 330,000 compounds, 1.2% hits; AID 2540; in the data active means inhibition above about 50%
SENP6 inh – SENP6 protease inhibition | 330,000 compounds, 1.8% hits | AID 2599 | inhibition, % at 10 µM | Q9GZR1 | Recombinant SENP6 catalytic domain, aminoluciferin luminescence;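 active means inhibition above about 50% at the single tested dose, limit read from the data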;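 further: plate controls were DMSO wells with enzyme for no effect and DMSO wells lacking enzyme for full effect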
SENP8 confirm – human SENP8 inhibition, confirmed | 6,200 compounds, 40% hits | shares compounds with SENP7 block | Recombinant SENP8, Z-RLRGG-aminoluciferin luminescence, 60 min | inhibition, % at 12.5 µM | AID 488912;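 active means mean inhibition across replicates above about 50%, limit read from the data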
SENP6 confirm – human SENP6 inhibition, confirmed; 6,200 compounds, 58% hits; inhibition, % at 12.5 µM; recombinant SENP6, Z-RLRGG-aminoluciferin luminescence; shares compounds with SENP7 block
SENP7 confirm – human SENP7 inhibition, confirmed | AID 488917 | 6,200 compounds, 69% hits | inhibition, % at 12.5 µM | recombinant SENP7, Z-RLRGG-aminoluciferin luminescence, 40 min | shares compounds with SENP7 block
Casp3 select – caspase-3 inhibition (SENP selectivity assay); shares compounds with SENP7 block; purified caspase-3, Z-DEVD-aminoluciferin luminescence, 60 min; inhibition, % at 12.5 µM; 6,200 compounds, 60% hits; AID 488918;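 active means mean inhibition above about 50%, limit read from the data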;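 further: plate controls were enzyme with DMSO for no effect and wells without caspase-3 for full effect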
Target sequence (P42574 28-227 limits assumed): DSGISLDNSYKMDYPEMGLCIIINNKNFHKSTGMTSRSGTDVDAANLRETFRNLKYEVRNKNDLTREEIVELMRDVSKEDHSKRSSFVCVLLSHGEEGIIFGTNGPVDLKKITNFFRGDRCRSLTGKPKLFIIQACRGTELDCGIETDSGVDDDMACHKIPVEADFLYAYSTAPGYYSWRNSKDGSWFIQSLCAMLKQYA
SENP luc ctr – luminescence interference (SENP counter-screen) | shares compounds with SENP7 block | 6,200 compounds, 39% hits | inhibition, % at 12.5 µM | Pre-incubated SENP8/Z-RLRGG-aminoluciferin, luciferase luminescence interference;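 active means mean inhibition above about 50% when retested at one dose, limit read from the data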;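 further: plate controls were DMSO wells with completed reaction for no effect and substrate without enzyme for full effect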
Active calls of the source: *; i = inactive; · = not tested or not shown. The list is not random: actives were taken first. Their share in the collection is about 2.5%.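 How the source made its calls, unless noted: active means mean inhibition above about 50% in the one-dose retest (limit read from the data); inactive means the rest.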

SMILES | SENP7 block | SENP8 block-1 | SENP1 FRET inh | SENP8 block-2 | SENP6 inh | SENP8 confirm | SENP6 confirm | SENP7 confirm | Casp3 select | SENP luc ctr
O=C(COC(=O)c1ccc2c(c1)OCCO2)Nc1ccc(F)cc1F | 4 | 15 | 4 | 2 | -4 | · | · | · | · | ·
S=c1[nH]nc(-c2c[nH]c3ccccc23)o1 | 4 | -298 | 1 | 6 | -10 | · | · | · | · | ·
Cc1cccc(/C(N)=N/OC(=O)c2ccc3c(c2)OCO3)c1 | 100* | 7 | 3 | 97* | 98* | 100* | 100* | 103* | 98* | 99*
Cc1onc(C(=O)Nc2ccc(OC(F)(F)F)cc2)c1[N+](=O)[O-] | 6 | 4 | 5 | 1 | -6 | · | · | · | · | ·
Clc1c(-c2ccccc2)nnn1-c1ccccc1 | 77* | 16 | 0 | 76* | 91* | 74* | 81* | 96* | 75* | 76*
CCSc1nnc(CNC(=O)C23CC4CC(CC(C4)C2)C3)n1C1CCCCC1 | -3 | 16 | 0 | -9 | -11 | · | · | · | · | ·
Cc1nc(NC(=O)c2ccccc2)sc1-c1csc(NCc2ccco2)n1 | 66* | -43 | 5 | 48 | 60* | 28 | 29 | 36 | 67* | 32
O=C(O)c1cccc(NC(=O)c2ccc(Cl)c(S(=O)(=O)N3CCCCCC3)c2)c1 | 85* | 17 | 2 | 78* | 85* | 90* | 89* | 98* | 55* | 79*
CC(C)n1c(-c2ccc(N(C)C)cc2)nc2ccccc21 | -10 | -493 | 1 | 6 | 10 | · | · | · | · | ·
N/C(Cn1cncn1)=N\OC(=O)c1ccc(Cl)cc1 | -6 | 17 | 4 | -6 | -5 | · | · | · | · | ·
O=C(Oc1ccc(Cl)c2ccccc12)N1CCCCC1 | -8 | 14 | 3 | -12 | 8 | · | · | · | · | ·
Cc1ccc(C)c(NC(=O)CCN2CCCCC2)c1 | 0 | 15 | 1 | 5 | 6 | · | · | · | · | ·
Cc1occc1C(=O)Nc1ccc(Br)cc1F | 44 | 18 | -1 | 14 | 56* | 18 | 26 | 73* | 63* | 49
CCCCNc1nc(N)nc(-c2cc(Cl)ccc2O)n1 | 54* | -432 | -19 | 41 | 70* | -10 | 56* | 86* | 26 | 6
CC1(C)CC(=O)C/C(=N/Nc2nc3ccccc3s2)C1 | 6 | -250 | -16 | 4 | -7 | · | · | · | · | ·
O=C(Nn1cnnc1)c1cc(Cl)cc(Cl)c1 | -5 | 11 | 1 | -6 | -29 | · | · | · | · | ·
C=C(C)CNC(=S)N/N=C/c1ccc([N+](=O)[O-])cc1 | 13 | 20 | -2 | -1 | -16 | · | · | · | · | ·
CCCCOCCCNC(=O)c1ccc2c(c1)OCO2 | 1 | -2 | -1 | 3 | -10 | · | · | · | · | ·
O=C(N/N=C/c1ccc(Cl)cc1)c1n[nH]c2c1CCCC2 | -5 | 4 | 1 | -8 | -8 | · | · | · | · | ·
COC(=O)C[C@@H]1CC[C@@H](NS(=O)(=O)c2ccc(OC)cc2)[C@@H](CO)O1 | · | 27 | -1 | · | · | · | · | · | · | ·
CSc1ncc(S(=O)(=O)c2ccccc2)c(=O)[nH]1 | 2 | 12 | -1 | 12 | 23 | · | · | · | · | ·
O=C(Nc1ccc2c(c1)Cc1ccccc1-2)c1cc2ccccc2o1 | 6 | -307 | -1 | 3 | -5 | · | · | · | · | ·
COc1cc(/C=C2/SC(=S)N(Cc3ccccc3)C2=O)ccc1O | 4 | 29 | -29 | 0 | 49 | · | · | · | · | ·
O=C(Cn1c2ccccc2c(=O)c2ccccc21)Nc1cccc(F)c1 | 12 | -376 | -25 | 9 | 11 | · | · | · | · | ·
Nn1c(-c2cccs2)nc2sc3c(c2c1=O)CCCC3 | 59* | -409 | -10 | 71* | 90* | 31 | 70* | 90* | 60* | 27
SMILES | SENP7 block | SENP8 block-1 | SENP1 FRET inh | SENP8 block-2 | SENP6 inh | SENP8 confirm | SENP6 confirm | SENP7 confirm | Casp3 select | SENP luc ctr
CCCc1ccc(-c2ccc(F)c(N)c2)nc1 | 96* | -7 | 0 | 94* | 95* | 94* | 97* | 103* | 97* | 96*
O=C(Nc1ccc2c(c1)CCC2)c1ccc(Br)o1 | 89* | 24 | 0 | 79* | 90* | 88* | 87* | 99* | 86* | 87*
O=C(NCCC(=O)N1CCC2(CC1)NCCc1[nH]cnc12)c1ccc(F)c(F)c1 | -6 | 5 | 0 | -13 | -21 | · | · | · | · | ·
COc1cc(/C=C/C(=O)OCC(=O)NCCc2ccc(F)cc2)ccc1OC(F)F | 1 | -28 | 1 | 0 | 3 | · | · | · | · | ·
CCc1nnc(NC(=O)c2cc(-c3ccccc3)nn2-c2ccccc2)s1 | 99* | 3 | 1 | 0 | -19 | -20 | -12 | -15 | 1 | -7
O=C1C=C(Nc2ccccc2O)c2ccccc2C1=O | 1 | -173 | 30* | 77* | 88* | -6 | 86* | 67* | 19 | -5
O=C(Nc1ccccn1)c1ccc2ccccc2n1 | 89* | 10 | -1 | 80* | 90* | -4 | 85* | 97* | 86* | 85*
CCCCOc1ccc(-c2ncc(C(=O)O)c(C)n2)cc1 | 88* | 21 | 2 | 80* | 86* | 88* | 87* | 98* | 48 | 64*
O=C(CCCN1C(=O)/C(=C/c2ccc3c(c2)OCO3)SC1=S)Nc1cccc(C(=O)O)c1 | 48 | 10 | -4 | 76* | 82* | 60* | 82* | 90* | 63* | 46
O=[N+]([O-])c1cccc(C=Nc2cccc3ccccc23)c1O | 43 | -280 | -21 | 85* | 88* | 11 | 39 | 4 | 1 | -1
CC1CCN(CCc2nc3cc(NC(=O)COc4ccc(Cl)cc4)ccc3n2C)CC1 | -5 | 2 | 0 | -5 | 0 | · | · | · | · | ·
CS(=O)(=O)c1ccc2nc(NC(=O)c3ccccc3Cl)sc2c1 | 5 | -3 | 1 | 1 | 2 | · | · | · | · | ·
CCC1Oc2ccccc2N(CC(=O)NCc2cccs2)C1=O (centres undefined) | 1 | 12 | 3 | 1 | 11 | · | · | · | · | ·
Cc1ccc(NC(=O)c2ccccc2O)cc1 | 41 | -83 | -3 | 28 | 53* | 55* | 51* | 78* | 61* | 66*
CCCCC1CCC(c2nc(-c3ccccn3)no2)CC1 (centres undefined) | 41 | 17 | 3 | 54* | 72* | 11 | 28 | 1 | 25 | 26
